Experimental findings from ChEMBL document CHEMBL3596100, “The synthesis and biological activity of novel anthracenone-pyranones and anthracenone-furans” (Bioorg Med Chem, 2015) are described below.

Test [1] can be described thus: (§1) Growth inhibition of human MIA cells after 72 hrs by MTT assay. The format is functional. Put shortly: (§2)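 Cells kept in DMEM with 10% FBS, glutamine, penicillin/streptomycin at 37 °C, 5% CO2; plated in duplicate at 2500–4000 cells/well, dosed 24 h later during log growth. After 72 h drug exposure, MTT read at 540 nm. […] Assays in triplicate, standard error reported.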
On the technique in general: Formazan colour is commonly taken as a measure of viable cells.

A further test relates to A-431. The test can be described thus: Growth inhibition of human A431 cells after 72 hrs by MTT assay. Format: functional. Put shortly: as §2
A further test deals with MCF7. The test can be described thus: Growth inhibition of human MCF7 cells after 72 hrs by MTT assay. Format: functional. The method, boiled down:
as §2

The next test relates to A2780. The test can be described thus: Growth inhibition of human A2780 cells after 72 hrs by MTT assay. The format is functional. The method, boiled down:
as §2

Test [2] is described as follows: (§3) Growth inhibition of mouse SMA cells after 72 hrs by MTT assay. Format: functional. The method, boiled down:
as §2

Test [3] in a line: (§4) Growth inhibition of human H460 cells after 72 hrs by MTT assay. Format: functional. The conditions noted are these: NCI-H460, 72 h. Put shortly: as §2
The nature of test [4]: (§5) Growth inhibition of human U87 cells after 72 hrs by MTT assay. Format: functional, U-87MG ATCC. The conditions noted are these: U-87 MG. The method, boiled down: as §2
The subject of a further test is DU-145. The test can be described thus: Growth inhibition of human DU145 cells after 72 hrs by MTT assay. Format: functional. Put shortly: as §2
Test [5] is described as follows: (§6) Growth inhibition of human SJ-G2 cells after 72 hrs by MTT assay. The format is functional. The following applies: SJ-G2, 72 h. Put shortly: as §2
A short description of test [6]: (§7) Growth inhibition of human BE(2)-C cells after 72 hrs by MTT assay. Format: functional. The method, boiled down:
as §2

A further test deals with HT-29. Nature of the test: Growth inhibition of human HT-29 cells after 72 hrs by MTT assay. Format: functional. Put shortly:
as §2

A further test concerns P338. Nature of the test: Growth inhibition of mouse […] cells. Format: functional, cell-based.
For another test, the system named is MIA. The description is as §1. Format: functional. Put shortly: as §2
A further test concerns SMA. Described as §3. The format is functional. The method, boiled down:
as §2

In another test the test system is NCI-H460. The description is as §4. The format is functional. The method, boiled down:
as §2

In a further test the test system is U-87MG ATCC. The description is as §5. Format: functional. Put shortly: as §2
For the next test, the system named is SJ-G2. Described as §6. The format is functional. The method, boiled down: as §2
The test system of the next test is BE(2)-C. The description is as §7. Format: functional. Put shortly: as §2

pIC50: −log10 of the molar value. Active and inactive are the calls of the source. The rule behind the calls is not given here.

Regarding `Cc1cc2c(c3oc(C4(C)CO4)cc(=O)c13)C(=O)c1c(O)cccc1C2=O` (racemic), the GI50 (in general, the concentration that inhibits growth by half) was 900 nM in [1]; 950 nM in the test with A-431 (A-431, 72 h); 1300 nM with MCF7 (MCF7, 72 h); 290 nM in the test on A2780 (A2780, 72 h); 160 nM in test [2]; 2100 nM in [3]. Further, the GI50 turned out to be 990 nM in test [4]; 840 nM with DU-145 (DU-145, 72 h); 800 nM in test [5]; 170 nM in [6]; 2000 nM with HT-29 (HT-29, 72 h). Also, in the test on P338, the pIC50 – broadly, −log10 of the IC50, conventionally taken in molar units – was 9.00.

For the compound `CCCCc1cc2c(C)cc3c(c2oc1=O)C(=O)c1c(OC(C)C)cccc1C3=O`, the “growth inhibition (GI)” value with MIA, in the test on A-431, in the test with MCF7, with A2780, in the test on SMA and with NCI-H460 was “Active” throughout. The “growth inhibition (GI)” value in the test on U-87MG ATCC, with DU-145, in the test on SJ-G2, in the test with BE(2)-C and in the test with HT-29 was “Active” in each case.

As for `Cc1cc2c(c3oc(=O)c(-c4ccccc4)cc13)C(=O)c1c(OC(C)C)cccc1C2=O`, the “growth inhibition (GI)” value in the test with MIA, in the test on A-431, with MCF7, in the test with A2780, in the test on SMA and in the test with NCI-H460 was “Active” each time. In addition, the “growth inhibition (GI)” value in the test on U-87MG ATCC, with DU-145, with SJ-G2, in the test on BE(2)-C and in the test on HT-29 was “Active” throughout.

In the case of `Cc1cc2c(c3oc(=O)c(CCCC#N)cc13)C(=O)c1c(OC(C)C)cccc1C2=O`, the “growth inhibition (GI)” value in the test with MIA, in the test with A-431, with MCF7, with A2780, with SMA and in the test on NCI-H460 was “Active” in each case. Besides, the “growth inhibition (GI)” value in the test on U-87MG ATCC, with DU-145, in the test with SJ-G2, with BE(2)-C and in the test with HT-29 was “Active” each time.

In the case of `CCC(C)(OCc1ccccc1)c1cc2c(C)cc3c(c2oc1=O)C(=O)c1c(OC(C)C)cccc1C3=O` (configuration not stated), the “growth inhibition (GI)” value in the test on MIA, in the test on A-431, in the test on MCF7, with A2780, with SMA and in the test with NCI-H460 was “Active” throughout. Also, the “growth inhibition (GI)” value with U-87MG ATCC, with DU-145, in the test with SJ-G2, in the test with BE(2)-C and in the test on HT-29 was “Active” throughout.

For the compound `CCCCCCc1cc2c(C)cc3c(c2oc1=O)C(=O)c1c(O)cccc1C3=O`, the “growth inhibition (GI)” value in the test with MIA, with A-431, in the test with MCF7, in the test on A2780, in the test with SMA and in the test with NCI-H460 was “Active” each time. Moreover, the “growth inhibition (GI)” value in the test with U-87MG ATCC, with DU-145, in the test with SJ-G2, with BE(2)-C and in the test with HT-29 was “Active” throughout.
